High-throughput results as filed in PubChem BioAssay.
OPRM1-OPRD1 ag – agonists of OPRM1-OPRD1 heterodimerization, primary screen, cell-based, luminescence. cells. activation, % at 9.3 µM. AID 504326, 2011. Mu-type opioid receptor (Homo sapiens) + Delta-type opioid receptor (Homo sapiens), …. 0.3% of 340,000 active;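 note: 0% = vehicle-treated cells and 100% = reference agonist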
HTR5A inv ctr – HTR5A inverse agonists in luminescence cell assay, primary screen, counter-screen for OPRM1-OPRD1 heterodimer inverse agonist project, full-deck HTS; 5-hydroxytryptamine receptor 5A (Homo sapiens), P47898; inhibition, % at 9.3 µM; AID 504634, 2011; HTR5A cell line, inverse agonism; 0.083% of 340,000 active; in the data active = inhibition mostly above about 23%, no sharp cut-off; inactive = mostly below about 18%;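 note: 0% = cells with DMSO and 100% = no-cell wells with DMSO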
MC4R barr agon – MC4R agonists recruiting beta-arrestin, primary screen, cell-based, luminescence, agonist arm of biased-ligand search; Melanocortin receptor 4 (Homo sapiens), P32245; U2OS MC4R beta-arrestin complementation; percent of melanotan II response, DMSO zero; activation, % at 8.9 µM; 0.98% of 360,000 active; AID 540308, 2011;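 active = activation above a per-plate cutoff, the mean activation of sample wells on that plate plus 3 SD, cut at about 8% in these data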
OPRM1-OPRD1 inv – inverse agonists of MOR-DOR heterodimerization, primary screen, cell-based, luminescence; Mu-type opioid receptor (Homo sapiens) + Delta-type opioid receptor (Homo sapiens), …; cell-based MOR-DOR heterodimer luminescence, inverse agonism; 0.21% of 340,000 active; inhibition, % at 9.3 µM; in the data active = inhibition above about 22%, passing the limit was not always enough;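 note: 0% = cells with DMSO and 100% = wells without cells with DMSO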
MC4R antagonist – MC4R antagonists of cAMP signaling, primary screen, cell-based, TR-FRET, antagonist arm of biased-ligand search; Melanocortin receptor 4 (Homo sapiens), P32245; MC4R-expressing cells, MTII-stimulated cAMP, LANCE TR-FRET; inhibition, % at 6.5 µM; 0.48% of 360,000 active; AID 540295, 2011;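 active = inhibition above its plate's cutoff, the mean of tested wells on that plate plus 3 SD, cut at about 29% in these data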;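 note: 0% = Melanotan II alone and 100% = Melanotan II plus saturating MCL0020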
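Assay system: human MC4R-expressing U2OS cells; reagent: Melanotan II stimulation of cells; dosing: 6.5 µM single dose; timing: compound 30 min, challenge 1 h, detection 1 h; signal: TR-FRET cAMP assay; replicates: one well per compound, no replicates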
HTR5A ag – HTR5A agonists in luminescence cell assay, primary screen, counter-screen for OPRM1-OPRD1 heterodimer agonist project, full-deck HTS; 5-hydroxytryptamine receptor 5A (Homo sapiens), P47898; cell-based; activation, % at 9.3 µM; 0.61% of 340,000 active; AID 504692, 2011; in the data active = activation mostly above about 9.5%, no sharp cut-off; inactive = mostly below about 7.6%;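 note: 0% = cells with vehicle only and 100% = reference agonist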
MOR-DOR ag conf – agonists of MOR-DOR heterodimerization, confirmation, cell-based, luminescence; shares compounds with OPRM1-OPRD1 ag; cells, luminescence complementation; activation, % at 9.3 µM; 45% of 830 active; AID 504904, 2011;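 note: 0% = vehicle-treated cells and 100% = reference agonist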
HTR5A ag counter – HTR5A agonists in cells, counter-screen for OPRM1-OPRD1 heterodimer agonist project, cell-based, luminescence; HTR5A agonist counterscreen; AID 504905, 2011; 8% of 830 active; shares compounds with OPRM1-OPRD1 ag; activation, % at 9.3 µM; in the data active = activation above about 17%;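 note: 0% = vehicle-treated cells and 100% = reference agonist response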
The depositor's hits bear a star; i = inactive; x = no result given. Most compounds without a hit are left out; they make up all but 2.4% or so of the library. Cut-off read from the data, not from the text of the source, unless noted: active = activation above about 18%; inactive = the rest.

SMILES | OPRM1-OPRD1 ag | HTR5A inv ctr | MC4R barr agon | OPRM1-OPRD1 inv | MC4R antagonist | HTR5A ag | MOR-DOR ag conf | HTR5A ag counter
O=C(Nc1ccc(F)cc1)c1nc(S(=O)(=O)Cc2ccccc2)ncc1Cl | -3 | 0 | -4 | 13 | 8 | 0 | x | x
COc1ccccc1NC(=O)c1sc2nc(C)cc(C)c2c1N | 24* | -9 | 1 | -121 | -5 | 4 | 108* | 1
C[C@@H](C[C@@H](O)[C@H](O)C(C)(C)O)[C@@H]1CC[C@]2(C)C3=CC[C@H]4C(C)(C)C(=O)CC[C@]4(C)[C@H]3CC[C@@]12C | 19* | 8 | 9.4* | -112 | 4 | -3 | 7 | 0
Cc1c(C(=O)N(Cc2cccs2)C2CCS(=O)(=O)C2)oc2ccccc12 (stereo not drawn) | 27* | -16 | -2 | -138 | -1 | 5 | -2 | -7
Cc1c(Cl)cccc1NC(=S)NCC(c1cccnc1)N(C)C (stereo not drawn) | 474* | -13 | 0 | i | 6 | 0 | 15 | 6
O=C(NC1CCN(Cc2ccc(Cl)cc2Cl)CC1)c1ccccc1 | 18* | -23 | -1 | -86 | 7 | 6 | 26* | 4
COc1ccc(NC(=O)CN(C)C(=O)c2cn(-c3ccccc3)nc2-c2cccnc2)cc1 | -1 | 0 | -2 | 5 | 3 | 0 | x | x
CCN(CC)c1c([N+](=O)[O-])c(=O)n(C)c2ccccc12 | 1 | -5 | 5 | -5 | 1 | 2 | x | x
Cc1ccc(-c2nc3c(c(=O)[nH]c(=O)n3Cc3ccccc3)n2C)o1 | -4 | 2 | 0 | 19 | 6 | 2 | x | x
Cn1nc(OCc2ccccc2)ccc1=O | -2 | -16 | -1 | 14 | 5 | 0 | x | x
CCCN(C(=O)COC(=O)CNC(=O)c1ccc2ccccc2c1)c1c(N)n(Cc2ccccc2)c(=O)[nH]c1=O | 0 | -5 | -2 | 3 | 5 | 2 | x | x
O=C(NCc1cccnc1)C(=O)NCC(c1ccco1)N1CCN(c2ccc(F)cc2)CC1 (stereo not drawn) | -3 | 6 | 0 | 14 | -2 | 0 | x | x
O=C1C(O)=CC(=C(c2ccccc2)c2ccccc2)c2ccccc21 | 20* | 16 | -3 | -100 | 5 | -4 | -1 | -16
Cc1ccc(C)c(C(=O)CCC(=O)Nc2ccc(N3CCN(C)CC3)cc2C)c1 | 1 | -15 | -1 | -2 | 9 | 5 | x | x
O=C(c1sc2ccccc2c1Cl)N(Cc1ccccc1)C1CCS(=O)(=O)C1 (stereo not drawn) | 29* | 0 | -1 | -146 | 3 | -2 | 27* | 5
C/C(=N/Nc1ccnc2cc(Cl)ccc12)c1ccc(N)cc1 | 21* | -11 | 1 | -115 | 9 | -2 | 41* | 3
CCN1CCN(c2c(S(=O)(=O)c3ccc(C)c(C)c3)cnc3ccc(F)cc23)CC1 | 53* | 8 | 2 | -314 | 4 | -3 | 12 | -3
Cn1cccc1Cc1nnc(SCC(=O)NC2CCCC2)n1-c1ccc(F)cc1 | -2 | -4 | -1 | 12 | 1 | 1 | x | x
COc1ccc(C(=O)N2CCCCC2c2cc(C(=O)NCc3ccc(Cl)c(Cl)c3)no2)cc1 (stereo not drawn) | x | x | -1 | x | -2 | x | x | x
O=C(c1cc(=O)c2ccccc2o1)N(Cc1ccccc1)C1CCS(=O)(=O)C1 (stereo not drawn) | -3 | -22 | -1 | 14 | -1 | -4 | x | x
Cc1ccnc(NC(=O)C(C)n2cc([N+](=O)[O-])cn2)c1 (stereo not drawn) | -3 | 8 | 0 | 12 | 13 | 8 | x | x
